Screening results deposited in PubChem by Broad Institute.
PvdQ inh – P. aeruginosa PvdQ acylase inhibition; purified PvdQ acylase, fluorescence plate reader; inhibition, % at 10 µM; 0.063% of 340,000 active; in the data active means inhibition above about 30%, passing the limit was not always enough;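 further: 0% = vehicle neutral wells and 100% = reference inhibitor wells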
CAL PDZ FP-1 – human CAL PDZ-peptide interaction inhibition. purified CAL PDZ, TMR-peptide fluorescence polarization, 1 h. Q9HD26. inhibition, % at 20 µM. 0.02% of 330,000 active;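 active means highest replicate inhibition of at least 40%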;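 further: plate controls were DMSO neutral control wells for no effect and unlabeled competitor peptide control wells for full effect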
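Test system: purified CerCALP PDZ construct; Compound dosing: one concentration, 20 µM compound; Also added: TMR-labelled reporter peptide T*-PRC34 bound in PDZ groove; Read-out: inhibition from polarization loss; Controls: unlabelled peptide and DMSO controls; Signal: FP readout, S and P plane fluorescence; Incubation: 1 h at RT.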
CAL PDZ FP-2 – CAL PDZ (human) peptide binding inhibition; purified CAL PDZ, TMR-peptide fluorescence polarization, 1 h; inhibition, % at 24.9 µM; 0.92% of 300,000 active;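 active means mean inhibition of at least 30% with at least half of replicates also reaching 30%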;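 further: 0% = DMSO neutral control and 100% = excess unlabeled competitor peptide PRC23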
miR122 inh – miR-122 inhibition in Huh7 cells. Huh7 miR-122 Renilla luciferase sensor, 48 h; neutral wells = 0, positive control = 100. activation (reporter increase), % at 12.5 µM. 0.3% of 340,000 active. AID 602342;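 active means mean replicate activation score at least 90 and every replicate individually at or above 90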;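 further: higher luciferase means less miR-122 activity so hits act as miR-122 inhibitors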
* hit, by the source's call; ? = inconclusive; nt = no result shown; + = active, no number; [ ] = remark or other dose. This is a sample that favours compounds with a hit; in the whole collection about 0.95% have one here.

SMILES	PvdQ inh	CAL PDZ FP-1	CAL PDZ FP-2	miR122 inh
CCOc1cc(N2CCOCC2)c(OCC)cc1NC(=O)C1CCCC1	-12	-3	-1	0
COc1ccc(NN=Nc2ccc([N+](=O)[O-])cc2)cc1	2	0	42*	7
COc1ccc(-n2nnnc2/C=C/Nc2cc(C(F)(F)F)ccc2OC)cc1	-15	0	105*	-1
CCOc1cc(/C=C/c2ccc3cccc([N+](=O)[O-])c3n2)cc(Cl)c1O	6	-1	3	113*
O=C(CSc1ccccn1)N1CCN(c2ccccc2)CC1	4	-2	nt	7
C[C@@H]1CN([C@@H](C)CO)C(=O)c2cccc(NS(C)(=O)=O)c2O[C@H]1CN(C)S(=O)(=O)c1ccccc1	nt	nt	nt	2[16.7 µM]
COc1ccccc1NC(=O)Nc1ccnn1Cc1cccs1	-6	-1	57*	-29
COc1ccc(S(=O)(=O)NCC2CCCO2)cc1C(=O)O (stereo not given)	-2	nt	16	0
CC(C)(C)OC(=O)N/N=C/c1cccn1-c1ccc([N+](=O)[O-])cc1	-12	0	nt	7
COc1ccc(C(=O)NCc2nnc(SCC(=O)c3ccccc3)n2C)cc1	-11	-1	-3	nt
c1ccc(CCc2nn3c(C4COc5ccccc5O4)nnc3s2)cc1 (stereo not given)	8	-1	-4	-4
CCOC(=O)Nc1ccc(NS(=O)(=O)c2ccc(C)cc2)cc1	-13	-3	?	206*
COc1ccc(S(=O)(=O)Nc2ccc(C)cc2)cc1N(C)S(=O)(=O)c1ccc(Cl)cc1	-7	-3	1	nt
Cc1ccc(Cl)c(NC(=O)COC(=O)C2CCC2)c1Cl	-19	-1	55*	nt
COc1cc(/C=N/Nc2nc3ccccc3s2)ccc1OC(=O)c1ccccc1F	-7	-2	72*	nt
CC(C)c1ccc(NC(=O)c2cc(Br)ccc2Br)cc1	12	0	37*	17
CC(C)Nc1cc(C(C)(C)C)nc2c(-c3ccccc3)cnn12	-18	-1	133*	nt
Cc1ccc(OCCCC(=O)Nc2ccc3c(c2)OCO3)cc1	-11	0	4	-5
Cc1ccc2cc(C(c3nnnn3Cc3ccccc3)N3CCc4ccccc43)c(=O)[nH]c2c1C (stereo not given)	-14	0	81*	28
CC(=O)c1ccc(OCc2cc(C(=O)N3CC4C[C@@H]5CC3C[C@H](C4)C5)no2)cc1	-13	-1	70*	-7
c1ccc(C(c2ccccc2)N2CCN(Cc3nc(-c4cnccn4)no3)CC2)cc1	-12	-1	-8	-4
CN(C)S(=O)(=O)Oc1ccc(C(=O)Nc2cccc(C(F)(F)F)c2)cc1	-11	0	38*	nt
O=C(C1CCC1)N1CCN(c2ccc(Cl)cc2)CC1	36*	3	5	-8
CCOc1cc(C)c(C(C)C)cc1S(=O)(=O)N1CCN(C)CC1	-1	1	-2	54
CCC(=O)Nc1ccc(C(=O)Nc2cccc(C)n2)cc1	-10	-2	-2	218*
SMILES	PvdQ inh	CAL PDZ FP-1	CAL PDZ FP-2	miR122 inh
CCc1ccc(N2CCN(C(=O)c3ccc4c(c3)OCO4)CC2)cc1	-10	-1	-2	nt
Cc1[nH]c(=S)[nH]c(=O)c1Cc1c(O)ccc2ccccc12	16	-1	-3	134*
CCC(=O)Nc1ccc(S(=O)(=O)NCCc2ccccc2)cc1	2	0	-8	?
CC(=O)N1c2ccc(S(=O)(=O)NCC3CCC(C(=O)Nc4cc(C)ccn4)CC3)cc2CC1C (stereo not given)	-8	-2	-4	-11
CN1CCN(S(=O)(=O)CC2(C)C3CCC2(C)C(=O)C3Br)CC1 (stereo not given)	3	-2	-1	-1
Oc1ccccc1C=NCCCCCCN=Cc1ccccc1O	-8	0	+	7
Cc1ccc(S(=O)(=O)N2CCOC2CNC(=O)C(=O)NCCCc2ccccc2)cc1 (stereo not given)	-2	0	-2	-10
CCC(C)NC(=O)C1CCN(c2nc(OC)nc(OC)n2)CC1 (stereo not given)	2	-1	-3	10
O=C(CCN1CCN(C/C=C/c2ccccc2)CC1)Nc1ccc(Cl)cc1	6	0	-1	nt
O=C(c1ccco1)N(Cc1cccc(F)c1)C1CCS(=O)(=O)C1 (stereo not given)	-7	0	nt	nt
CCN1/C(=C/C=C/c2oc3ccc(-c4ccccc4)cc3[n+]2CC)Oc2ccc(-c3ccccc3)cc21	-11	-4	36*	-11
COc1cc(NC(=O)C2CCCN(S(=O)(=O)c3cccc4nsnc34)C2)cc(OC)c1 (stereo not given)	-11	-1	58*	-3
CN(C/C=C/c1ccccc1)C1CCCCC1	-7	-3	2	21
Cc1cn(S(=O)(=O)c2ccc(Cl)cc2)c(C)n1	-11	-1	78*	nt
CCOC(=O)Nc1ccc(S(=O)(=O)Nc2nc(C)cc(C)n2)cc1	-24	-2	nt	0
COc1ccc(S(=O)(=O)N2CCCCC2)cc1NC(=O)C1CC1	-16	-1	32*	3
CCOc1ccc(C(=O)N(CC)CC(=O)Nc2ccc3c(c2)OCCO3)cc1	-12	0	2	-8
COc1cccc(CNS(=O)(=O)c2cc(Br)cc3c2N(C(C)=O)C(C)C3)c1 (stereo not given)	-18	0	-1	44
O=C(C=Cc1ccccc1)c1cc(Br)ccc1O	17	21	81*	-5
O=C(O/N=C1\CCS(=O)(=O)c2sccc21)c1c(F)cccc1F	10	-3	2	nt
Cc1ccnc(NC(=O)c2ccc(Br)s2)c1	-13	nt	63*	nt
CCOC(=O)c1oc2c(O)c(O)ccc2c(=O)c1-c1nncn1-c1ccccc1	-11	0	-1	-5
Cc1ccc(C(C)(C)C)cc1S(=O)(=O)Nc1nc2ccccc2nc1Cl	-3	-1	-4	32
Cn1c(=O)n(C)c2cc3[nH]cnc3cc21	-14	-1	42*	-2
Cc1cc(C(=O)NNC(=O)c2ccc(Cl)c(S(N)(=O)=O)c2)c(C)o1	-13	0	64*	1
SMILES	PvdQ inh	CAL PDZ FP-1	CAL PDZ FP-2	miR122 inh
CNC[C@H]1Oc2ccc(NS(=O)(=O)c3ccc(Cl)cc3)cc2C(=O)N([C@H](C)CO)C[C@@H]1C	nt	nt	nt	1[16.7 µM]
Nn1c(SCC(=O)Nc2ccc(S(N)(=O)=O)cc2)nnc1-c1ccco1	-11	-1	37*	2
CC(=O)Nc1ccc(C(=O)CN2C(=O)NC3(CCOc4ccccc43)C2=O)c(F)c1 (stereo not given)	-2	-1	40*	nt
S=C(Nc1ccc(-c2nc3ccccc3[nH]2)cc1)Nc1cccnc1	-11	-2	43*	-3
COc1ccccc1Oc1nc2c(c(=O)n(Cc3ccccc3F)c(=O)n2C)n1C	-6	-2	75*	1
Cc1cc(C)c2c(CN3CCC(C)CC3)cc(=O)oc2c1	-16	-1	80*	11
CCc1c(C)c(C#N)c2nc3ccccc3n2c1NCC1CCCO1 (stereo not given)	-14	0	31*	-20
CCCC(=O)N1CCN(c2ccc(NC(=S)NC(=O)c3cccc(C)c3)cc2)CC1	24	-1	75*	nt
O=C(Nc1nc2n(n1)C(c1ccc(F)cc1)CC(c1ccccc1)N2)c1ccco1 (stereo not given)	-18	-1	38*	nt
Cc1onc(-c2ccccc2)c1C(=O)NCCSCc1ccco1	1	0	-1	nt
